Experimental data as given in ChEMBL document CHEMBL1955783, “Identification and optimization of small molecule antagonists of vasoactive intestinal peptide receptor-1 (VIPR1)” (Bioorg Med Chem Lett, 2012).
Active and inactive are the calls of the source. The calls are words filed in the database; no cut-off is given here.

Experiments:
[1] = test system: Calu-6; test: Cytotoxicity against human Calu6 cells expressing VIPR1 in presence of 2% serum; assay type: functional, cell-based
How it was run: (§1)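 Cell proliferation in H727, H1299 and Calu6 lines, chosen for high VIPR1 expression. Medium held 2% serum to limit albumin sequestration. Compounds were tested at concentrations up to 10 µM.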

[2] = test system: NCI-H1299; test: Cytotoxicity against human NCI-H1299 cells expressing VIPR1 in presence of 2% serum; assay type: functional, cell-based; how it was run: as §1
[3] = test system: NCI-H727; test: Cytotoxicity against human NCI-H727 cells expressing VIPR1 in presence of 2% serum; assay type: functional, cell-based; how it was run: as §1
[4] = molecular target: T1, Vasoactive intestinal polypeptide receptor 1 (Rattus norvegicus) (UniProt P30083); test: Displacement of [125I]VIP from vasoactive intestinal peptide receptor 1 in rat RKE cell membrane after 3 hrs by TopCount assay; assay type: cell membranes
T1 sequence (whole entry): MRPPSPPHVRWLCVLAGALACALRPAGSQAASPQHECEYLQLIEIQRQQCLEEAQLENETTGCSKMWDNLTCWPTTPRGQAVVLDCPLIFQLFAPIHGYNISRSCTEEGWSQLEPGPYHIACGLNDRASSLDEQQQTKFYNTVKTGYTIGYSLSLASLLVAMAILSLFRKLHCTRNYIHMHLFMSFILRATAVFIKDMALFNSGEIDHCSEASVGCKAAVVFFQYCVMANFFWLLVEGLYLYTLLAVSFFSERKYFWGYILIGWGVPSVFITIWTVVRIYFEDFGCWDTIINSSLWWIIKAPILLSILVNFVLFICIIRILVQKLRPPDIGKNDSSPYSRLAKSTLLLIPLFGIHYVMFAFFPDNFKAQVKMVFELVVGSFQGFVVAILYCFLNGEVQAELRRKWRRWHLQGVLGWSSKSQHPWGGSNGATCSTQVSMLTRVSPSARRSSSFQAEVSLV
How it was run: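 Membranes from RKE-VIPR cells, 5 µg/well final, preincubated 10 min at room temperature with wheat germ agglutinin-coated PVT beads in 50 mM HEPES, 5 mM MgCl2, 1 mM CaCl2, 0.1% BSA. IC50 taken from a four-parameter logistic fit after subtracting nonspecific binding, defined with excess VIP.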

[5] = molecular target: T2, Vasoactive intestinal polypeptide receptor 1 (Rattus norvegicus, UniProt P30083); test: Antagonist activity at vasoactive intestinal peptide receptor 1 in rat RKE cells assessed as inhibition of VIP-induced intracellular cAMP accumulation incubated for 15 mins prior to VIP-stimulation measured after 30 mins by HTRF assay
T2 sequence (P30083 whole entry): T1 sequence (whole entry)

[6] = test system: Calu-6; test: Cytotoxicity against human Calu6 cells expressing VIPR1 up to 10 uM in presence of 2% serum; assay type: functional, cell-based; how it was run: as §1
[7] = test system: NCI-H1299; test: Cytotoxicity against human NCI-H1299 cells expressing VIPR1 up to 10 uM in presence of 2% serum; assay type: functional, cell-based; how it was run: as §1
[8] = test system: NCI-H727; test: Cytotoxicity against human NCI-H727 cells expressing VIPR1 up to 10 uM in presence of 2% serum; assay type: functional, cell-based; how it was run: as §1

| SMILES | Activity [1] | Activity [2] | Activity [3] | Activity [4] | IC50 [5] [nM] | Activity [6] | Activity [7] | Activity [8] |
| --- | --- | --- | --- | --- | --- | --- | --- | --- |
| CCC(=O)Nc1sc2c(c1C#N)CCCC2 | inactive | inactive | inactive | Active | 12000 | – | – | – |
| N#Cc1c(NC(=O)C2Cc3ccccc3C2)sc2c1CCCC2 | inactive | inactive | inactive | Active | 17000 | – | – | – |
| CC(C)c1cc(C(C)(C)C)cc(-c2ccccc2)c1CO | – | – | – | Active | 390 | inactive | inactive | inactive |
| CC(C)c1cc(C(C)(C)C)cc(-c2ccc3ccccc3c2)c1CO | – | – | – | Active | 120 | inactive | inactive | inactive |
| CC(C)CC(=O)Nc1sc2c(c1C#N)CCCC2 | inactive | inactive | inactive | Active | 1900 | – | – | – |
| CC(C)c1cc(C(C)(C)C)cc(-c2cccc3ccccc23)c1CO | – | – | – | Active | 180 | inactive | inactive | inactive |
| CSc1cccc(-c2cc(C(C)(C)C)cc(C(C)C)c2CO)c1 | – | – | – | Active | 170 | inactive | inactive | inactive |
| N#Cc1c(NC(=O)CCc2ccccc2)sc2c1CCCC2 | inactive | inactive | inactive | Active | 290 | – | – | – |
| Cc1cccc(CCC(=O)Nc2sc3c(c2C#N)CCCC3)c1 | inactive | inactive | inactive | Active | 750 | – | – | – |
| CC(C)C(=O)Nc1sc2c(c1C#N)CCCC2 | inactive | inactive | inactive | Active | 3400 | – | – | – |
| CC(C)c1cc(C(C)(C)C)cc(-c2cccc(N(C)C)c2)c1CO | – | – | – | Active | 310 | inactive | inactive | inactive |
| N#Cc1c(NC(=O)C2CC2)sc2c1CCCC2 | inactive | inactive | inactive | Active | 2700 | – | – | – |
| CC(C)c1cc(C(C)(C)C)cc(-c2cccc(C(F)(F)F)c2)c1CO | – | – | – | Active | > 50000 | inactive | inactive | inactive |
| N#Cc1c(NC(=O)CCc2ccc(Cl)cc2)sc2c1CCCC2 | inactive | inactive | inactive | Active | 1200 | – | – | – |
| CC(=O)Nc1sc2c(c1C#N)CCCC2 | inactive | inactive | inactive | Active | 13000 | – | – | – |
| N#Cc1c(NC(=O)C2CCc3ccccc3C2)sc2c1CCCC2 (stereo not given) | inactive | inactive | inactive | Active | 12000 | – | – | – |
| COc1ccccc1-c1cc(C(C)(C)C)cc(C(C)C)c1CO | – | – | – | Active | 820 | inactive | inactive | inactive |
| Cc1cccc(-c2cc(C(C)(C)C)cc(C(C)C)c2CO)c1 | – | – | – | Active | 240 | inactive | inactive | inactive |
| CC(C)c1cc(C(C)(C)C)cc(-c2ccc(-c3ccccc3)cc2)c1CO | – | – | – | Active | 680 | inactive | inactive | inactive |
| CC(C)c1cc(C(C)(C)C)cc(-c2ccc(Cl)cc2)c1CO | – | – | – | Active | 290 | inactive | inactive | inactive |

| SMILES | Activity [1] | Activity [2] | Activity [3] | Activity [4] | IC50 [5] [nM] | Activity [6] | Activity [7] | Activity [8] |
| --- | --- | --- | --- | --- | --- | --- | --- | --- |
| COc1cccc(CCC(=O)Nc2sc3c(c2C#N)CCCC3)c1 | inactive | inactive | inactive | Active | 610 | – | – | – |
| CC(C)c1cc(C(C)(C)C)cc(-c2ccccc2-c2ccccc2)c1CO | – | – | – | Active | 3200 | inactive | inactive | inactive |
| COc1ccc(-c2cc(C(C)(C)C)cc(C(C)C)c2CO)cc1 | – | – | – | Active | 1300 | inactive | inactive | inactive |
| CC(C)c1cc(C(C)(C)C)cc(-c2cccc(Cl)c2)c1CO | – | – | – | Active | 100 | inactive | inactive | inactive |
| N#Cc1c(NC(=O)CC2Cc3ccccc3O2)sc2c1CCCC2 (stereo not given) | inactive | inactive | inactive | Active | 3800 | – | – | – |
| N#Cc1c(NC(=O)Cc2cc3ccccc3s2)sc2c1CCCC2 | inactive | inactive | inactive | Active | 1900 | – | – | – |
| COc1cccc(-c2cc(C(C)(C)C)cc(C(C)C)c2CO)c1 | – | – | – | Active | 200 | inactive | inactive | inactive |
| CC(C)c1cc(C(C)(C)C)cc(-c2cccc(-c3ccccc3)c2)c1CO | – | – | – | Active | 210 | inactive | inactive | inactive |
| N#Cc1c(NC(=O)C2CCCC2)sc2c1CCCC2 | inactive | inactive | inactive | Active | 470 | – | – | – |
| Cc1ccc(CCC(=O)Nc2sc3c(c2C#N)CCCC3)cc1 | inactive | inactive | inactive | Active | 480 | – | – | – |
| Cc1ccc(-c2cc(C(C)(C)C)cc(C(C)C)c2CO)cc1 | – | – | – | Active | 300 | inactive | inactive | inactive |
| N#Cc1c(NC(=O)Cc2cc3ccccc3[nH]2)sc2c1CCCC2 | inactive | inactive | inactive | Active | 50000 | – | – | – |
| N#Cc1c(NC(=O)Cc2ccccc2)sc2c1CCCC2 | inactive | inactive | inactive | Active | 1600 | – | – | – |
| Cc1ccc(-c2cc(C(C)(C)C)cc(C(C)C)c2CO)cc1C | – | – | – | Active | 81 | inactive | inactive | inactive |
| Cc1ccccc1CCC(=O)Nc1sc2c(c1C#N)CCCC2 | inactive | inactive | inactive | Active | 11000 | – | – | – |
| N#Cc1c(NC(=O)COc2ccccc2)sc2c1CCCC2 | inactive | inactive | inactive | Active | 9100 | – | – | – |
| N#Cc1c(NC(=O)C2CCCCC2)sc2c1CCCC2 | inactive | inactive | inactive | Active | 470 | – | – | – |
| CC(C)c1cc(C(C)(C)C)cc(-c2cccc(C#N)c2)c1CO | – | – | – | Active | > 50000 | inactive | inactive | inactive |
| COc1ccc(CCC(=O)Nc2sc3c(c2C#N)CCCC3)cc1 | inactive | inactive | inactive | Active | 410 | – | – | – |
| N#Cc1c(NC(=O)C2CCC2)sc2c1CCCC2 | inactive | inactive | inactive | Active | 1800 | – | – | – |
